Common to all, as to format: functional
Assay [1] concerns Pseudomonas aeruginosa. Briefly: Antibacterial activity against Pseudomonas aeruginosa ATCC 27853 at 30 ug/disk after overnight incubation by agar diffusion test. The following applies: read-out: Diameter of inhibition zone. The method, boiled down: (§1)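 Commercial antibiotic control disks were placed on agar plates seeded with the named strain. Plates were incubated overnight at 37 °C, and the diameter of the inhibition zone around each disk was measured in mm.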
(In general: In agar diffusion tests the substance spreads into inoculated agar from a disc or well.)

The test system of assay [2] is Klebsiella pneumoniae subsp. pneumoniae. Briefly: Antibacterial activity against Klebsiella pneumoniae subsp. pneumoniae ATCC 13833 at 30 ug/disk after overnight incubation by agar diffusion test. The following applies: read-out: Diameter of inhibition zone. In short, it runs like this:
as §1

Assay [3] has as its system Staphylococcus aureus. Briefly: Antibacterial activity against Staphylococcus […] at 30 ug/disk after overnight incubation by agar diffusion test. The following applies: read-out: Diameter of inhibition zone. The method, boiled down:
as §1

The test system of assay [4] is Bacillus cereus. Briefly: Antibacterial activity against Bacillus cereus ATCC 11778 at 30 ug/disk after overnight incubation by agar diffusion test. Particulars: read-out: Diameter of inhibition zone. In short, it runs like this:
as §1

The test system of assay [5] is Escherichia coli. Briefly: Antibacterial activity against Escherichia coli ATCC 25922 at 30 ug/disk after overnight incubation by agar diffusion test. The following applies: read-out: Diameter of inhibition zone. In short, it runs like this: as §1
The test system of assay [6] is Stenotrophomonas maltophilia. Briefly: Antibacterial activity against Stenotrophomonas maltophilia ATCC 13637 at 30 ug/disk after overnight incubation by agar diffusion test. Particulars: read-out: Diameter of inhibition zone. In short, it runs like this:
as §1

Assay [7] has as its system Streptococcus agalactiae. Briefly: Antibacterial activity against Streptococcus agalactiae ATCC 13813 at 30 ug/disk after overnight incubation by agar diffusion test. Particulars: read-out: Diameter of inhibition zone. The method, boiled down:
as §1

Assay [8] has as its system Klebsiella pneumoniae subsp. pneumoniae. Briefly: Antibacterial activity against Klebsiella pneumoniae subsp. pneumoniae ATCC 13833 at 10 ug/disk after overnight incubation by agar diffusion test. The following applies: for zone of inhibition at 10 µg/disc: read-out: Diameter of inhibition zone. The method, boiled down: (§2)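 Disk diffusion on agar plates seeded with the named strain. Test samples were dissolved in EtOH, and a 10 µL aliquot was applied to a 6 mm paper disk to give 10, 250 or 500 µg per disk. Commercial antibiotic disks served as controls. Plates were incubated overnight at 37 °C, and the diameter of the inhibition zone around each disk was read in mm.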

The test system is the same in assay [9]. Briefly: Antibacterial activity against Klebsiella pneumoniae subsp. pneumoniae ATCC 13833 at 250 ug/disk after overnight incubation by agar diffusion test. The following applies: read-out: Diameter of inhibition zone. The method, boiled down:
as §2

In assay [10] the test system is Bacillus cereus. Briefly: Antibacterial activity against Bacillus cereus ATCC 11778 at 10 ug/disk after overnight incubation by agar diffusion test. Particulars: for zone of inhibition at 10 µg/disc: read-out: Diameter of inhibition zone. The method, boiled down: as §2
Assay [11] concerns Escherichia coli. Briefly: Antibacterial activity against Escherichia coli ATCC 25922 at 500 ug/disk after overnight incubation by agar diffusion test. Particulars: read-out: Diameter of inhibition zone. The method, boiled down:
as §2

Assay [12] relates to Klebsiella pneumoniae subsp. pneumoniae. Briefly: Antibacterial activity against Klebsiella pneumoniae subsp. pneumoniae ATCC 13833 at 500 ug/disk after overnight incubation by agar diffusion test. The following applies: read-out: Diameter of inhibition zone. The method, boiled down:
as §2

Assay [13] relates to Pseudomonas aeruginosa. Briefly: Antibacterial activity against Pseudomonas aeruginosa ATCC 27853 at 10 ug/disk after overnight incubation by agar diffusion test. The following applies: read-out: Diameter of inhibition zone. In short, it runs like this:
as §2

In assay [14] the test system is Escherichia coli. Briefly: Antibacterial activity against Escherichia coli ATCC 25922 at 250 ug/disk after overnight incubation by agar diffusion test. The following applies: read-out: Diameter of inhibition zone. The method, boiled down: as §2
Assay [15] deals with Pseudomonas aeruginosa. Briefly: Antibacterial activity against Pseudomonas aeruginosa ATCC 27853 at 500 ug/disk after overnight incubation by agar diffusion test. Particulars: read-out: Diameter of inhibition zone. In short, it runs like this: as §2
Assay [16] has as its system Streptococcus agalactiae. Briefly: Antibacterial activity against Streptococcus agalactiae ATCC 13813 at 250 ug/disk after overnight incubation by agar diffusion test. The following applies: read-out: Diameter of inhibition zone. The method, boiled down: as §2
Assay [17] deals with Bacillus cereus. Briefly: Antibacterial activity against Bacillus cereus ATCC 11778 at 250 ug/disk after overnight incubation by agar diffusion test. Particulars: read-out: Diameter of inhibition zone. In short, it runs like this:
as §2

Assay [18] relates to Bacillus cereus. Briefly: Antibacterial activity against Bacillus cereus ATCC 11778 at 500 ug/disk after overnight incubation by agar diffusion test. Particulars: read-out: Diameter of inhibition zone. In short, it runs like this:
as §2

Assay [19] has as its system Escherichia coli. Briefly: Antibacterial activity against Escherichia coli ATCC 25922 at 10 ug/disk after overnight incubation by agar diffusion test. Particulars: read-out: Diameter of inhibition zone. In short, it runs like this:
as §2

Assay [20] relates to Pseudomonas aeruginosa. Briefly: Antibacterial activity against Pseudomonas aeruginosa ATCC 27853 at 250 ug/disk after overnight incubation by agar diffusion test. Particulars: read-out: Diameter of inhibition zone. The method, boiled down: as §2
Assay [21] relates to Staphylococcus aureus. Briefly: Antibacterial activity against Staphylococcus […] at 250 ug/disk after overnight incubation by agar diffusion test. The following applies: read-out: Diameter of inhibition zone. In short, it runs like this:
as §2

Assay [22] relates to Stenotrophomonas maltophilia. Briefly: Antibacterial activity against Stenotrophomonas maltophilia ATCC 13637 at 500 ug/disk after overnight incubation by agar diffusion test. The following applies: read-out: Diameter of inhibition zone. The method, boiled down:
as §2

Assay [23] has as its system Staphylococcus aureus. Briefly: Antibacterial activity against Staphylococcus […] at 500 ug/disk after overnight incubation by agar diffusion test. The following applies: read-out: Diameter of inhibition zone. The method, boiled down: as §2
Assay [24] has as its system Streptococcus agalactiae. Briefly: Antibacterial activity against Streptococcus agalactiae ATCC 13813 at 500 ug/disk after overnight incubation by agar diffusion test. Particulars: read-out: Diameter of inhibition zone. The method, boiled down: as §2
Assay [25] deals with Streptococcus agalactiae. Briefly: Antibacterial activity against Streptococcus agalactiae ATCC 13813 at 10 ug/disk after overnight incubation by agar diffusion test. Particulars: for zone of inhibition at 10 µg/disc: read-out: Diameter of inhibition zone. In short, it runs like this:
as §2

For assay [26], the system named is Stenotrophomonas maltophilia. Briefly: Antibacterial activity against Stenotrophomonas maltophilia ATCC 13637 at 10 ug/disk after overnight incubation by agar diffusion test. The following applies: for zone of inhibition at 10 µg/disc: read-out: Diameter of inhibition zone. The method, boiled down: as §2
For assay [27], the system named is Staphylococcus aureus. Briefly: Antibacterial activity against Staphylococcus […] at 10 ug/disk after overnight incubation by agar diffusion test. Particulars: read-out: Diameter of inhibition zone. The method, boiled down:
as §2

In assay [28] the test system is Stenotrophomonas maltophilia. Briefly: Antibacterial activity against Stenotrophomonas maltophilia ATCC 13637 at 250 ug/disk after overnight incubation by agar diffusion test. Particulars: read-out: Diameter of inhibition zone. The method, boiled down: as §2

Turning to `CN(C)[C@@H]1C(O)=C(C(N)=O)C(=O)[C@@]2(O)C(O)=C3C(=O)c4c(O)cccc4[C@@](C)(O)[C@H]3C[C@@H]12` [TETRACYCLINE], the zone of inhibition – broadly, the size of the clear area around the sample on an inoculated plate – at 30 µg/disc in assay [1] came out at 10 mm; in [2], 18 mm; in assay [3] it was 20 mm; in [4], 27 mm; in [5] it was 18 mm; in assay [6] it was 13 mm. In addition, the zone of inhibition at 30 µg/disc in [7] was found to be 28 mm.

For `CCCC[S+]([O-])SC` (stereo not drawn), the zone of inhibition at 10 µg/disc in assay [8], in assay [10], in assay [13], in assay [19], in [25] and in assay [26] was 0 mm throughout. Further, the zone of inhibition at 10 µg/disc in assay [27] worked out at 8 mm. The zone of inhibition at 250 µg/disc was 16 mm in assay [9]; 22 mm in assay [14]; 0 mm in [16]; 30 mm in [17]; 0 mm in assay [20]; 30 mm in [21]. In assay [28], the zone of inhibition at 250 µg/disc worked out at 12 mm. Further, the zone of inhibition at 500 µg/disc in assay [11] was determined as 24 mm; in assay [12], 18 mm; in [15] it was 8 mm; in [18] it was 34 mm; in assay [22], 14 mm; in assay [23], 38 mm. For the same compound, the zone of inhibition at 500 µg/disc in assay [24] came to 0 mm.

In the case of `O=C(N[C@H](CO)[C@H](O)c1ccc([N+](=O)[O-])cc1)C(Cl)Cl` [CHLORAMPHENICOL], the zone of inhibition at 30 µg/disc in [1] was 0 mm; in [2] it was 24 mm; in assay [3], 18 mm; in [4], 20 mm; in assay [5], 20 mm; in assay [6] it was 22 mm. Further, the zone of inhibition at 30 µg/disc in [7] turned out to be 23 mm.

As for GENTAMICIN, the inhibition zone (IZ) was 22 mm in assay [8], 22 mm in [10], 18 mm in assay [25] and 20 mm in assay [26].

Take `CCCCS[S+](C)[O-]` (stereo not drawn): the zone of inhibition at 10 µg/disc in assay [8], in [10], in assay [13], in assay [19], in assay [25] and in [26] was 0 mm in each case. Besides, the zone of inhibition at 10 µg/disc in assay [27] worked out at 0 mm. Besides, the zone of inhibition at 250 µg/disc in assay [9] amounted to 12 mm; in assay [14] it was 14 mm; in assay [16], 16 mm; in assay [17], 22 mm; in assay [20], 0 mm; in assay [21], 20 mm. Besides, the zone of inhibition at 250 µg/disc in assay [28] was determined as 12 mm. The zone of inhibition at 500 µg/disc in assay [11] was 20 mm; in assay [12], 20 mm; in [15] it was 0 mm; in assay [18], 28 mm; in [22], 17 mm; in assay [23], 26 mm. For the same compound, the zone of inhibition at 500 µg/disc in assay [24] turned out to be 24 mm.

Turning to `CCCCS[S+]([O-])CCCC` (stereo not drawn), the zone of inhibition at 10 µg/disc in assay [8] was 0 mm; in assay [10] it was 8 mm; in assay [13], 0 mm; in [19] it was 0 mm; in assay [25], 0 mm; in assay [26], 0 mm. Moreover, the zone of inhibition at 10 µg/disc in assay [27] amounted to 10 mm. For the same compound, the zone of inhibition at 250 µg/disc turned out to be 8 mm in [9]; 10 mm in [14]; 30 mm in assay [16]; 34 mm in [17]; 0 mm in assay [20]; 34 mm in assay [21]. Besides, the zone of inhibition at 250 µg/disc in assay [28] is 8 mm. The zone of inhibition at 500 µg/disc in assay [11] is 16 mm; in [12], 8 mm; in assay [15], 0 mm; in assay [18] it was 40 mm; in assay [22], 16 mm; in assay [23] it was 38 mm. Besides, the zone of inhibition at 500 µg/disc in [24] amounted to 34 mm.

For the compound `CC1(C)S[C@@H]2[C@H](NC(=O)[C@H](N)c3ccccc3)C(=O)N2[C@H]1C(=O)O` [AMPICILLIN], the zone of inhibition at 10 µg/disc in [8] was 0 mm; in assay [10], 7 mm; in assay [13], 0 mm; in assay [19] it was 18 mm; in assay [25] it was 30 mm; in assay [26] it was 0 mm. Further, the zone of inhibition at 10 µg/disc in [27] is 38 mm.

Source of the values: ChEMBL document CHEMBL1150108, “Isolation of S-n-butylcysteine sulfoxide and six n-butyl-containing thiosulfinates from Allium siculum” (2002).
